This is an account of results in PubChem BioAssay.

Broadly, the viability is a read-out of living cells in per cent, often relative to untreated cells. Broadly, the inhibition is the drop in the measured response relative to a control, in per cent.

A short description of assay [1]: reducers of endogenous Her2 protein level, primary screen, SKBR3 breast tumor cells, AlphaScreen, ATP viability (AID 461;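 active = Her2 level under about 52% in both replicate screens, with viability over 70% of control, limit read from the data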;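 as to Her2 level: lower value means less Her2 protein in the cells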;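 as to viability: percent of carrier control wells set as 100% viability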). The note with it: 18-24 h, measured here: SKBR3 viability, ATP luminescence, at 10 µM.
Assay [2] has as its target Receptor tyrosine-protein kinase erbB-2 (Homo sapiens) (UniProt P04626). Described as above. Conditions: 18-24 h, at 10 µM, stronger effect = lower value.
Assay [3] is described as follows: SK-BR-3 cell growth inhibitors, pilot screen, 24 h, human (AID 572;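 active = viability at or below 10% of carrier control in both of two separate runs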;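 also: compound exposure lasted between 18 and 24 h rather than exactly 24 h; 100% = carrier-treated control wells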). Conditions: SK-BR-3 viability, CellTiter-Glo luminescence, at 10 µM, stronger effect = lower value.
Assay [4] in a line: HUVEC growth inhibition – cell-based, human, primary screen (AID 575;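 active = viability at or below 30% in both replicate assays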;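 also: 100% = median of untreated cell wells with 0.1% DMSO on each plate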). Conditions: HUVEC proliferation, CellTiter-Glo luminescence, 72 h; at 10 µM; stronger effect = lower value. In short, it runs like this:
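Timing: 72 h treatment at 37 °C; material: HUVEC primary cells; technique: CellTiter-Glo luminescence measuring cellular ATP; controls: vehicle and MePR control wells; measure: percent of median DMSO-control luminescence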
On the technique in general: In ATP-based viability assays light output follows the ATP content of the culture.

Assay [5] in a line: growth inhibitors of H69AR lung tumor, primary screen, human, duplicate replicates (AID 580;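 active = viability at or under a set limit in both replicates, limit being median viability minus 3 SD, cut at about 48% in these data, passing the limit was not always enough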;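 also: 100% = mean luminescence of untreated wells and 0% = no signal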). The note with it: H69AR lung tumor cells viability, ATP luminescence, 72 h; at 10 µM; stronger effect = lower value.
Assay [6] is described as follows: reversal of MRP1-mediated doxorubicin resistance, pilot screen, H69AR cells, doxorubicin co-treatment (AID 601). The note with it: CellTiter-Glo, 72 h, at 10 µM; for differential viability (reversal): stronger effect = higher value.
The nature of assay [7]: 384-well plate pilot, post-Golgi transport modulator project, inhibition of yeast transport mutant growth (AID 636; in the data active = inhibition above about 31%). The note with it: absorbance 615 nm, about 18 h, stronger effect = higher value.
The nature of assay [8]: growth suppression of yeast trafficking mutant, preliminary HTS, modulators of trafficking downstream of Golgi apparatus project, 1536-format plate, OD 615 nm (AID 637; in the data active = inhibition above about 30%). Conditions: yeast transport mutant growth, absorbance 615 nm, 18 h; stronger effect = higher value.
[9] abbreviates: H69AR cells + 2 uM doxorubicin, measured here: viability with 2 uM doxorubicin, stronger effect = lower value.
The mark [10] stands for this setting: H69AR cells, compound alone cytotoxicity.

Activity calls are given as the source filed them.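 The calls were made as follows, unless noted: active = viability loss from added drug above about 55%, and viability with drug at most 40%, in both replicates (limit read from the data, passing the limit was not always enough); inconclusive = both conditions met in only one replicate; inactive = neither replicate meets both conditions.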

Sequence of Receptor tyrosine-protein kinase erbB-2 (Homo sapiens) (P04626 whole entry, looked up): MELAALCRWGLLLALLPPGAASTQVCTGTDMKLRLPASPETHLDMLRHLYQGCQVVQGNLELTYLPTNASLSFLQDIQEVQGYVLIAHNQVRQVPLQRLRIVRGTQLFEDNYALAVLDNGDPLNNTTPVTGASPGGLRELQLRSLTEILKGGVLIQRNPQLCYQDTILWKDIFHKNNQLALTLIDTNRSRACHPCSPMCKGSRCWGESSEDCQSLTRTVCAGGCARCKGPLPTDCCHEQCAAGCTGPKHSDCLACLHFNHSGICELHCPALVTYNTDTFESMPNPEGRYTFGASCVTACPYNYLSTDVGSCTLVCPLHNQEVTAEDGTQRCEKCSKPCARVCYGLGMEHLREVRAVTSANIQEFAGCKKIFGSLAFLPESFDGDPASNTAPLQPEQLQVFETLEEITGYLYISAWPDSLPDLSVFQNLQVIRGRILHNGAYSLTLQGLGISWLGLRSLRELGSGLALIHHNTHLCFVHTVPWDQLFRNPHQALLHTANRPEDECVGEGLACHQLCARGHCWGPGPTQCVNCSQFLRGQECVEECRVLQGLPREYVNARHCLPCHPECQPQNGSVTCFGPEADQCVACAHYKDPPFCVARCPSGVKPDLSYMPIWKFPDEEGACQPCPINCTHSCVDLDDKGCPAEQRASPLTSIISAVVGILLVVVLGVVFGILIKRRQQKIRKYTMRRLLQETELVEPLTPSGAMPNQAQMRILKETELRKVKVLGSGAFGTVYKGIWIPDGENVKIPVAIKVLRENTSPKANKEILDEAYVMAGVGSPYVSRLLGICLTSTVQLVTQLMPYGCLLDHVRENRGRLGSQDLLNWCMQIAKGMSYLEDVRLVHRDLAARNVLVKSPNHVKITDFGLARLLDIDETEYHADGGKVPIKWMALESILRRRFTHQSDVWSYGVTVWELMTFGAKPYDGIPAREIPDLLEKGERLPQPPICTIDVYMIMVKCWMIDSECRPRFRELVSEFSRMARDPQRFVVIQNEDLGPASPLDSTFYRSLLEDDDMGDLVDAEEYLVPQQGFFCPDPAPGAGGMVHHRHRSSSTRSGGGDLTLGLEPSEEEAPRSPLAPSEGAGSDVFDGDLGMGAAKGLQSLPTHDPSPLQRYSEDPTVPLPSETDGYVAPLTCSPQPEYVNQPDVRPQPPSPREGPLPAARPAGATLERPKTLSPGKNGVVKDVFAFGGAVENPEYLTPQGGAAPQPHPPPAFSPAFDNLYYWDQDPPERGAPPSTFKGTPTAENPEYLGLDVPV

As for `CCC(Sc1ncccc1C(=O)O)C(=O)N1CCCC1` (stereo not given), the viability is 92% in assay [1]; 92% (inactive) in assay [3]; 95.5% (inactive) in assay [4]; 101% (inactive) in assay [5]; 87.2% in assay [6] (setting [9]); 101% in assay [6] (setting [10]). In assay [2], the Her2 level was 93.5% (inactive). The differential viability (reversal) in assay [6] (H69AR cells + 2 uM doxorubicin) is 14% (inactive). In addition, the inhibition in assay [7] is 2.47% (inactive); in assay [8] it was -5.9% (inactive).

For `O=C(NCC1COc2ccccc2O1)C1CCCN(S(=O)(=O)c2cnc[nH]2)C1` (stereo not given), the viability is 88% in assay [1]; 88% (inactive) in assay [3]; 91.9% (inactive) in assay [4]; 109% (inactive) in assay [5]; 89.7% in assay [6] (setting [9]); 109% in assay [6] (setting [10]). The Her2 level in assay [2] is 101% (inactive). In addition, in assay [6] (H69AR cells + 2 uM doxorubicin), the differential viability (reversal) was 18.9% (inactive). The inhibition in assay [7] is -2.13% (inactive); in assay [8], -2.95% (inactive).

With `CS(=O)(=O)c1ccc2nc(NC(=O)CCC(=O)c3cccs3)sc2c1`, the viability in assay [1] is 91%; in assay [3] it was 91% (inactive); in assay [4] it was 87.5% (inactive); in assay [5], 69.8% (inactive); in assay [6] (setting [9]) it was 74.2%; in assay [6] (setting [10]), 69.8%. The Her2 level in assay [2] was 102% (inactive). Also, in assay [6] (H69AR cells + 2 uM doxorubicin), the differential viability (reversal) is -4.38% (inactive). The values for the inhibition in assay [7] and in assay [8] were -1.05% (inactive) and 4.35% (inactive), respectively.

In the case of `CN(C)S(=O)(=O)c1ccc(C(=O)N2CCC(c3nc4ccccc4o3)CC2)cc1`, the viability is 82% in assay [1]; 82% (inactive) in assay [3]; 95.1% (inactive) in assay [4]; 83% (inactive) in assay [5]; 74.1% in assay [6] (setting [9]); 83% in assay [6] (setting [10]). For the same compound, the Her2 level in assay [2] is 83% (inactive). In addition, the differential viability (reversal) in assay [6] (H69AR cells + 2 uM doxorubicin) is 8.86% (inactive). Besides, the inhibition in assay [7] is -4.67% (inactive); in assay [8], -6.07% (inactive).

Consider `CCCn1nc(NS(=O)(=O)c2ccccc2)c2cc3ccccc3nc21`, for which the viability in assay [1] is 91.5%; in assay [3], 91.5% (inactive); in assay [4] it was 76.5% (inactive); in assay [5], 120% (inactive); in assay [6] (setting [9]) it was 94.9%; in assay [6] (setting [10]), 120%. Also, the Her2 level in assay [2] was 94.5% (inactive). In addition, the differential viability (reversal) in assay [6] (H69AR cells + 2 uM doxorubicin) is 25% (inactive). The results for the inhibition in assay [7] and in assay [8] were -1.84% (inactive) and 5.45% (inactive), respectively.

Regarding `COc1ccc(Br)cc1CNC(=O)CCc1nc(-c2ccc(C)cc2)no1`, the viability in assay [1] is 101%; in assay [3] it was 101% (inactive); in assay [4], 87.4% (inactive); in assay [5], 94.2% (inactive); in assay [6] (setting [9]) it was 82.7%; in assay [6] (setting [10]) it was 94.2%. In assay [2], the Her2 level is 77.5% (inactive). Further, in assay [6] (H69AR cells + 2 uM doxorubicin), the differential viability (reversal) is 11.5% (inactive). The results for the inhibition in assay [7] and in assay [8] were -4.34% (inactive) and -4.67% (inactive), respectively.

Take `COc1ccccc1C1/C(=C(\O)c2c(C)nc3c(C)cccn23)C(=O)C(=O)N1CCCN(C)C` (stereo not given): the viability is 102% in assay [1]; 102% (inactive) in assay [3]; 85.3% (inactive) in assay [4]; 102% (inactive) in assay [5]; 89.2% in assay [6] (setting [9]); 102% in assay [6] (setting [10]). The Her2 level in assay [2] is 79.5% (inactive). Besides, the differential viability (reversal) in assay [6] (H69AR cells + 2 uM doxorubicin) was 12.5% (inactive). Moreover, the inhibition in assay [7] is -7.43% (inactive); in assay [8] it was 5.67% (inactive).

Take `COC(=O)c1[nH]c2ccc(F)cc2c1NS(=O)(=O)c1ccc(OC)cc1OC`: the viability was 79% in assay [1]; 79% (inactive) in assay [3]; 88.5% (inactive) in assay [4]; 84.4% (inactive) in assay [5]; 99.9% in assay [6] (setting [9]); 84.4% in assay [6] (setting [10]). The Her2 level in assay [2] is 75% (inactive). Moreover, in assay [6] (H69AR cells + 2 uM doxorubicin), the differential viability (reversal) was -15.5% (inactive). Also, the results for the inhibition in assay [7] and in assay [8] were -6.76% (inactive) and 4.92% (inactive), respectively.

Regarding `O=C(c1ccccc1Cl)N1CCc2ccccc2C1`, the viability in assay [1] is 97%; in assay [3], 97% (inactive); in assay [4], 97.1% (inactive); in assay [5] it was 83% (inactive); in assay [6] (setting [9]), 81.5%; in assay [6] (setting [10]), 83%. Besides, in assay [2], the Her2 level was 75% (inactive). In addition, the differential viability (reversal) in assay [6] (H69AR cells + 2 uM doxorubicin) was 1.55% (inactive). The inhibition was -8.49% (inactive) in assay [7] and -5.4% (inactive) in assay [8].

Consider `CCc1nnc(NC(=O)C2CCCN2S(=O)(=O)c2ccc(C)cc2)s1` (stereo not given), for which the viability is 91.5% in assay [1]; 91.5% (inactive) in assay [3]; 117% (inactive) in assay [4]; 117% (inactive) in assay [5]; 112% in assay [6] (setting [9]); 117% in assay [6] (setting [10]). Besides, in assay [2], the Her2 level is 89.5% (inactive). Also, in assay [6] (H69AR cells + 2 uM doxorubicin), the differential viability (reversal) is 5.4% (inactive). The inhibition was -6.35% (inactive) in assay [7] and 6.07% (inactive) in assay [8].

Take `COc1ccc(CCNC(=O)C2CCN(C(=O)N(C)C)CC2)cc1OC`: the viability in assay [1] was 86.5%; in assay [3] it was 86.5% (inactive); in assay [4], 108% (inactive); in assay [5], 92.8% (inactive); in assay [6] (setting [9]), 91.2%; in assay [6] (setting [10]), 92.8%. Further, the Her2 level in assay [2] is 117% (inactive). Besides, the differential viability (reversal) in assay [6] (H69AR cells + 2 uM doxorubicin) is 1.61% (inactive). In addition, the inhibition in assay [7] was -2.05% (inactive); in assay [8], -4.67% (inactive).

As to `O=c1[nH]c2c(s1)C(c1ccco1)C1C3CCC(C3)C1S2` (stereo not given), the viability in assay [1] was 100%; in assay [3], 100% (inactive); in assay [4], 113% (inactive); in assay [5] it was 78.8% (inactive); in assay [6] (setting [9]), 89.3%; in assay [6] (setting [10]), 78.8%. For the same compound, the Her2 level in assay [2] was 80% (inactive). In addition, the differential viability (reversal) in assay [6] (H69AR cells + 2 uM doxorubicin) was -10.5% (inactive). Moreover, the inhibition in assay [7] was -3.29% (inactive); in assay [8], 2.73% (inactive).

Regarding `O=C(C(c1ccccc1)c1ccccc1)N1CCN(Cc2ccccn2)CC1`, the viability in assay [1] is 81%; in assay [3] it was 81% (inactive); in assay [4], 84.7% (inactive); in assay [5], 93.4% (inactive); in assay [6] (setting [9]), 93.8%; in assay [6] (setting [10]), 93.4%. Besides, the Her2 level in assay [2] is 112% (inactive). In addition, the differential viability (reversal) in assay [6] (H69AR cells + 2 uM doxorubicin) was -0.39% (inactive). In addition, the inhibition was -1.03% (inactive) in assay [7] and -5.83% (inactive) in assay [8].

Turning to `O=C(Nc1cccc(C(F)(F)F)c1)c1cccnc1N1CCCC1`, the viability in assay [1] was 99%; in assay [3] it was 99% (inactive); in assay [4] it was 102% (inactive); in assay [5], 95% (inactive); in assay [6] (setting [9]) it was 102%; in assay [6] (setting [10]), 95%. In addition, in assay [2], the Her2 level was 102% (inactive). Also, the differential viability (reversal) in assay [6] (H69AR cells + 2 uM doxorubicin) is -6.8% (inactive). For the same compound, the figures for the inhibition in assay [7] and in assay [8] were -2% (inactive) and -1.29% (inactive), respectively.
